Test results from publication PMC8041090 (SLAS discovery : advancing life sciences R & D, 2016).

Legend:
PP2AC = conditions: read-out: IC50, PP2AC; ref [4],[6]; cited from earlier work
PP4C = conditions: read-out: IC50, PP4C; ref [4],[6]; cited from earlier work
PP1C [1] = conditions: read-out: IC50, PP1C; ref [4],[6]; cited from earlier work
PP5C [2] = conditions: read-out: IC50, PP5C; ref [4],[6]; cited from earlier work
PP5C [3] = target: T1, PP5C (Homo sapiens, UniProt P53041); assay: PP5C OMFP FLINT inhibition assay, 1536-well uHTS format; assay type: biochemical
T1 sequence (P53041 1-499): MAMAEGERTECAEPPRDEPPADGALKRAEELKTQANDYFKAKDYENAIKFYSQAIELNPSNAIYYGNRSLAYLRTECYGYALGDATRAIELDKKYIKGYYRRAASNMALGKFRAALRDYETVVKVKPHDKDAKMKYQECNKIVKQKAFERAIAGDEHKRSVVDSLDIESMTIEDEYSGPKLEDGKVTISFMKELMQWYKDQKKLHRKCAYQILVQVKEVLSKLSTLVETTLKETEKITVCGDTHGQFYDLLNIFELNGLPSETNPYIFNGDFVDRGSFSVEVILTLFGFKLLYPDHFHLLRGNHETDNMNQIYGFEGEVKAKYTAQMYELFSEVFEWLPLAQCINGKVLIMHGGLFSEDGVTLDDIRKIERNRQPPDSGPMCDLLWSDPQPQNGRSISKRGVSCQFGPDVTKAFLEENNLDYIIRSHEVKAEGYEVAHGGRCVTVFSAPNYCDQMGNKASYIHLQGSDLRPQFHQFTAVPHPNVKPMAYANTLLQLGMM

PP1C [4] = target: PP1C (Homo sapiens, UniProt P62136); assay: Radiolabeled phosphoprotein substrate confirmation assay; assay type: biochemical
Chain of PP1C (Homo sapiens, UniProt P62136) (P62136 whole entry): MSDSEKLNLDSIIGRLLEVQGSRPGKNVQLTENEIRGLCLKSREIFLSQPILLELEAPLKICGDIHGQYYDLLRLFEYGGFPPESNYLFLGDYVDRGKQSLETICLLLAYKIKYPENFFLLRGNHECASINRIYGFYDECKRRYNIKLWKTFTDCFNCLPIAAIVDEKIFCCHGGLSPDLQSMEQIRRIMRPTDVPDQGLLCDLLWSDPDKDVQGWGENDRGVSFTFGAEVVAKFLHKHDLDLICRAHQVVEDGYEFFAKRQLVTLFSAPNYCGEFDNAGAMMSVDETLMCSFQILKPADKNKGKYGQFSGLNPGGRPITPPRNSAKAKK
In short: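 Purified PP1C catalytic subunit (working stock kept at −20 °C in tris with 50% glycerol, 2 mM DTT, 0.1 mg/mL BSA, 2 mM MnCl₂) was assayed in single tubes against [³²P]- or [³³P]-phosphorylase A in HEPES pH 7.0 PP1C buffer (BSA, Triton X-100, DTT, ascorbate, MnCl₂). Liberated labelled orthophosphate was quantified and expressed as percentage of DMF-vehicle control activity; serial dilutions, n = 3.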

With `C[C@@](O)(/C=C/[C@H]1CC=CC(=O)O1)[C@@H](C[C@@H](O)\C=C/C=C\C=C\CO)OP(=O)(O)O` [fostriecin] as the molecule, how does the IC50 (PP2AC) read?
The IC50 was less than 0.002 µM.

And the IC50 (PP4C)?
The IC50 was less than 0.002 µM.

What about the IC50 (PP1C [1]) of the same molecule?
Its IC50 is greater than 70 µM.

And the IC50 (PP5C [2])?
The IC50 was greater than 70 µM.

With `C[C@@]12C(=O)OC(=O)[C@]1(C)[C@H]1CC[C@@H]2O1` [cantharidin] as the molecule, how does the IC50 (PP5C [3]) read?
Its IC50 is 0.52 µM.

Which IC50 (PP1C [4]) does the source give for `COc1ccc(NC(=O)C2C3CCC(O3)C2C(=O)O)c(OC)c1` (stereo not drawn) [SID 93617938, 3-{[(2,4-dimethoxyphenyl)amino]carbonyl}−7-oxabicyclo[2.2.1]heptane-2-carboxylic acid] here?
Its IC50 is 18.9 µM.
